# Results from BindingDB's records for doi:10.1016/j.ejmech.2011.01.008 (University of Lisbon, 2011).
# Assays:
# Falcipain 2 = target: T1, Falcipain 2 (Plasmodium falciparum, UniProt Q9N6S8); assay: Inhibition of Plasmodium falciparum falcipain 2 incubated with compound for 10 mins before addition of 25 uM Z-Leu-Arg-AMC substrate by fluorescence spectrophotometry
# T1 sequence (Q9N6S8 whole entry): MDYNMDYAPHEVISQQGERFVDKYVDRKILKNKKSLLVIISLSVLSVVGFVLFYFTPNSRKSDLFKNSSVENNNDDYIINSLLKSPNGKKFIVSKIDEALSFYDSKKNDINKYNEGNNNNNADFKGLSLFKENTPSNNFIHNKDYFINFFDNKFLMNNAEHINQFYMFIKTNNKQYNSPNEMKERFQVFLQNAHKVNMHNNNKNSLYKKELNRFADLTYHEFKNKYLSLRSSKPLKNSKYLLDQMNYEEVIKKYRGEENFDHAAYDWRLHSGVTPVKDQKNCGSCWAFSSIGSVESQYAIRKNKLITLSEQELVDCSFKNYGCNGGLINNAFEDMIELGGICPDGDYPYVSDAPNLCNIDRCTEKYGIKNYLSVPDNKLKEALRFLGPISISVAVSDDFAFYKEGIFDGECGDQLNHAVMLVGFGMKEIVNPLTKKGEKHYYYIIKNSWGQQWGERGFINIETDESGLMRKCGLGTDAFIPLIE
# Outline: (§1)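 Run at 25 °C in 100 mM sodium acetate pH 6.0 with 5 mM DTT and 0.75% DMSO. Enzyme was preincubated 10 min with compound diluted from DMSO, then Z-Leu-Arg-AMC was added and fluorescence was read immediately. Eight inhibitor concentrations were made by fivefold serial dilution. IC50 was fitted to percent inhibition versus a no-inhibitor control against log concentration.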
# [1] = target: Cysteine protease falcipain-3 (Plasmodium falciparum, UniProt Q9NAW4); assay: Inhibition of Plasmodium falciparum falcipain 3 incubated with compound for 10 mins before addition of 25 uM Z-Leu-Arg-AMC substrate by fluorescence spectrophotometry; outline: as §1
# Cysteine protease falcipain-3, sequence (Q9NAW4 1-492): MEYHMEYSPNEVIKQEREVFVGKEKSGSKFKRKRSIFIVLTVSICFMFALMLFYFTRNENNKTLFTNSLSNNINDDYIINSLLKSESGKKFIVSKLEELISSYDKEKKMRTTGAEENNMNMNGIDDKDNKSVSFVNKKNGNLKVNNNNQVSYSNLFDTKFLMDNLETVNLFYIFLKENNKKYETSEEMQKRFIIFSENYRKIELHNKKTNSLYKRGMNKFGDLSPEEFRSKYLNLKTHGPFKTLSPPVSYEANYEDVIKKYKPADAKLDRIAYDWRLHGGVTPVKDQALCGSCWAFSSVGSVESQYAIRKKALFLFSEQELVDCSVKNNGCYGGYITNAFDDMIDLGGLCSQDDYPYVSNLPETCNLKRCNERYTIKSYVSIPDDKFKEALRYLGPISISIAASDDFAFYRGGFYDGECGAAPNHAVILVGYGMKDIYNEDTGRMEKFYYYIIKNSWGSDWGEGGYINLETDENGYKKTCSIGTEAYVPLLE
SMILES,IC50 (Falcipain 2) [µM],IC50 [1] [µM]
CCOC(=O)[C@H](Cc1ccccc1)N=CC1C(=O)Nc2ccccc21 (stereo partly drawn) [(Z/E)-(S)-ethyl 2-((2-oxoindolin-3-ylidene)methylamino)-3-phenylpropanoate],> 50,
CCOC(=O)CN=CC1C(=O)Nc2ccccc21 (stereo not drawn) [(Z/E)-ethyl 2-((2-oxoindolin-3-ylidene)methylamino)acetate],> 50,
CC(C)CCNC(=O)CN=CC1C(=O)Nc2ccccc21 (stereo not drawn) [(Z/E)-N-isopentyl-2-((2-oxoindolin-3-ylidene)methylamino)acetamide],> 50,> 50
CC(C)CCNC(=O)[C@H](CCc1ccccc1)N=CC1C(=O)Nc2ccccc21 (stereo partly drawn) [(Z/E)-(S)-N-isopentyl-2-((2-oxoindolin-3-ylidene)methylamino)-4-phenylbutanamide],,> 50
CC(C)CCNC(=O)[C@H](CC(C)C)N=CC1C(=O)Nc2ccccc21 (stereo partly drawn) [(Z/E)-(S)-N-isopentyl-4-methyl-2-((2-oxoindolin-3-ylidene)methylamino)pentanamide],> 50,> 50
O=C1Nc2ccccc2C1C=Nc1ccccc1 (stereo not drawn) [3-((phenylamino)methylene)indolin-2-one],> 50,
CC(C)CCNC(=O)[C@H](CCc1ccccc1)N=CC1C(=O)Nc2c(Cl)cccc21 (stereo partly drawn) [(Z/E)-(S)-2-((7-chloro-2-oxoindolin-3-ylidene)methylamino)-N-isopentyl-4-phenylbutanamide],,> 50
CC(C)CCNC(=O)[C@H](CC(C)C)N=CC1C(=O)Nc2ccc(Cl)cc21 (stereo partly drawn) [(Z/E)-(S)-2-((5-chloro-2-oxoindolin-3-ylidene)methylamino)-N-isopentyl-4-methylpentanamide],,> 50

# More lines, now with the values ahead:
IC50 (Falcipain 2) [µM],IC50 [1] [µM],SMILES
,> 50,CC(C)CCNC(=O)[C@H](Cc1ccccc1)N=CC1C(=O)Nc2ccc(Cl)cc21 (stereo partly drawn) [(Z/E)-(S)-2-((5-chloro-2-oxoindolin-3-ylidene)methylamino)-N-isopentyl-3-phenylpropanamide]
> 50,> 50,CC(C)CCNC(=O)[C@H](CC(C)C)N=CC1C(=O)N(C)c2ccccc21 (stereo partly drawn) [(Z/E)-(S)-N-isopentyl-4-methyl-2-((1-methyl-2-oxoindolin-3-ylidene)methylamino)pentanamide]
> 50,,O=C1Nc2ccccc2C1C=NCCCNc1ccnc2cc(Cl)ccc12 (stereo not drawn) [(Z/E)-3-((3-(7-chloroquinolin-4-ylamino)propylamino)methylene)indolin-2-one]
> 50,,O=C1Nc2ccc(Cl)cc2C1C=NCCCNc1ccnc2cc(Cl)ccc12 (stereo not drawn) [(Z/E)-5-chloro-3-((3-(7-chloroquinolin-4-ylamino)propylamino)methylene)indolin-2-one]
> 50,,O=C1Nc2c(Cl)cccc2C1C=NCCCNc1ccnc2cc(Cl)ccc12 (stereo not drawn) [(Z/E)-7-chloro-3-((3-(7-chloroquinolin-4-ylamino)propylamino)methylene)indolin-2-one]
> 50,,CN1C(=O)C(C=NCCCNc2ccnc3cc(Cl)ccc23)c2ccccc21 (stereo not drawn) [(Z/E)-3-((3-(7-chloroquinolin-4-ylamino)propylamino)methylene)-1-methylindolin-2-one]
> 50,,O=C1Nc2cc(Cl)ccc2C1C=NCCCNc1ccnc2cc(Cl)ccc12 (stereo not drawn) [(Z/E)-6-chloro-3-((3-(7-chloroquinolin-4-ylamino)propylamino)methylene)indolin-2-one]
